Data published in ChEMBL document CHEMBL3784968, “Synthesis and mechanistic aspects of 2-anilinonicotinyl-pyrazolo[1,5-a]pyrimidine conjugates that regulate cell proliferation in MCF-7 cells via estrogen signaling” (2016).
The source made the active and inactive calls. The rule behind the calls is not given here.

Columns and labels:
[1] = system: HeLa; experiment: Cytotoxicity against human HeLa cells assessed as cell viability after 24 to 48 hrs by MTT assay; format: functional
Summary of the method: (§1)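 MTT viability assay in SiHa, HeLa (cervical), MCF-7 (breast) and IMR-32 (neuroblastoma) cells, treated with conjugates over 0.25 to 8 µM for 48 h.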

[2] = system: SiHa; experiment: Cytotoxicity against human SiHa cells assessed as cell viability after 24 to 48 hrs by MTT assay; format: functional; summary of the method: as §1
[3] = Cytotoxicity against human IMR32 cells assessed as cell viability after 24 to 48 hrs by MTT assay; format: functional, IMR-32; summary of the method: as §1
[4] = system: MCF7; experiment: Cytotoxicity against human MCF7 cells assessed as cell viability after 24 to 48 hrs by MTT assay; format: functional; summary of the method: as §1
[5] = system: MCF7; experiment: Cell cycle arrest in human MCF7 cells assessed as accumulation at G0 phase at 8 uM after 48 hrs (reference value: 3%); format: functional
Summary of the method: (§2)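 MCF-7 breast cancer cells exposed 48 h to 4, 8, 16 or 32 µM; doxorubicin as positive control. Cell cycle phase distribution (G0, G1, S, G2/M) read as percentage of cells; G0 fraction taken as apoptotic cells.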

[6] = system: MCF7; experiment: Cell cycle arrest in human MCF7 cells assessed as accumulation at S phase at 32 uM after 48 hrs (reference value: 9%); format: functional; summary of the method: as §2
[7] = system: MCF7; experiment: Down regulation of cyclin D expression in human MCF7 cells at 1 uM after 24 hrs by Western blot analysis; format: functional, cell-based
[8] = system: MCF7; experiment: Cell cycle arrest in human MCF7 cells assessed as accumulation at G1 phase at 4 uM after 48 hrs (reference value: 63%); format: functional; summary of the method: as §2
[9] = system: MCF7; experiment: Cell cycle arrest in human MCF7 cells assessed as accumulation at G0 phase at 32 uM after 48 hrs (reference value: 3%); format: functional; summary of the method: as §2
[10] = system: MCF7; experiment: Cell cycle arrest in human MCF7 cells assessed as accumulation at S phase at 4 uM after 48 hrs (reference value: 9%); format: functional; summary of the method: as §2
[11] = system: MCF7; experiment: Down regulation of Bcl-2 expression in human MCF7 cells at 1 uM after 24 hrs by Western blot analysis; format: functional, cell-based
[12] = system: MCF7; experiment: Cell cycle arrest in human MCF7 cells assessed as accumulation at G0 phase at 16 uM after 48 hrs (reference value: 3%); format: functional; summary of the method: as §2
[13] = system: MCF7; experiment: Cell cycle arrest in human MCF7 cells assessed as accumulation at S phase at 16 uM after 48 hrs (reference value: 9%); format: functional; summary of the method: as §2
[14] = system: MCF7; experiment: Cell cycle arrest in human MCF7 cells assessed as accumulation at G1 phase at 16 uM after 48 hrs (reference value: 63%); format: functional; summary of the method: as §2
[15] = system: MCF7; experiment: Cell cycle arrest in human MCF7 cells assessed as accumulation at S phase at 8 uM after 48 hrs (reference value: 9%); format: functional; summary of the method: as §2
[16] = system: MCF7; experiment: Cell cycle arrest in human MCF7 cells assessed as accumulation at G2/M phase at 32 uM after 48 hrs (reference value: 25%); format: functional; summary of the method: as §2
[17] = system: MCF7; experiment: Cell cycle arrest in human MCF7 cells assessed as accumulation at G0 phase at 4 uM after 48 hrs (reference value: 3%); format: functional; summary of the method: as §2
[18] = system: MCF7; experiment: Cell cycle arrest in human MCF7 cells assessed as accumulation at G1 phase at 32 uM after 48 hrs (reference value: 63%); format: functional; summary of the method: as §2
[19] = system: MCF7; experiment: Cell cycle arrest in human MCF7 cells assessed as accumulation at G2/M phase at 8 uM after 48 hrs (reference value: 25%); format: functional; summary of the method: as §2
[20] = system: MCF7; experiment: Cell cycle arrest in human MCF7 cells assessed as accumulation at G2/M phase at 4 uM after 48 hrs (reference value: 25%); format: functional; summary of the method: as §2
[21] = system: MCF7; experiment: Down regulation of ER alpha expression in human MCF7 cells at 4 uM after 24 hrs by luciferase reporter gene assay; format: functional, cell-based
Summary of the method: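 MCF-7 cells first transfected with ERα construct for 48 h, then compound exposure at 4 µM for 24 h; luciferase-based read-out; etoposide and doxorubicin run as standards.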

[22] = system: MCF7; experiment: Down regulation of survivin expression in human MCF7 cells at 1 uM after 24 hrs by Western blot analysis; format: functional, cell-based
[23] = system: MCF7; experiment: Cell cycle arrest in human MCF7 cells assessed as accumulation at G2/M phase at 16 uM after 48 hrs (reference value: 25%); format: functional; summary of the method: as §2
[24] = system: MCF7; experiment: Cell cycle arrest in human MCF7 cells assessed as accumulation at G1 phase at 8 uM after 48 hrs (reference value: 63%); format: functional; summary of the method: as §2

Row | Structure (SMILES) | Activity [1] [µM] | Activity [2] [µM] | Activity [3] [µM] | Activity [4] [µM] | other results
1 | COc1ccc(Nc2ncccc2C(=O)N2CCN(C(=O)c3cc(-c4ccc(F)cc4)n4nc(-c5ccccc5)cc4n3)CC2)cc1 | 6.6 | 4.56 | 5.37 | 8.08 | 
2 | O=C(c1cc(-c2ccc(Cl)c(Cl)c2)n2nc(-c3ccccc3)cc2n1)N1CCN(C(=O)c2cccnc2Nc2ccc(F)cc2)CC1 | 4.27 | 5.27 | 5.87 | 4.73 | 
3 | COc1ccc(-c2cc(C(=O)N3CCN(C(=O)c4cccnc4Nc4ccc(F)cc4)CC3)nc3cc(-c4ccccc4)nn23)cc1 | 3.79 | 5.93 | 5.87 | 4.97 | 
4 | COc1ccc(-c2cc(C(=O)N3CCN(C(=O)c4cccnc4Nc4ccccc4)CC3)nc3cc(-c4ccccc4)nn23)cc1OC | 2.88 | 5.93 | 6.5 | 6.12 | 
5 | O=C(c1cc(-c2ccc(F)cc2)n2nc(-c3ccccc3)cc2n1)N1CCN(C(=O)c2cccnc2Nc2ccccc2)CC1 | 2.29 | 2.65 | 4.65 | 1.79 | Activity [5]: 2%; Activity [6]: 9%; Activity [7]: Active; Activity [8]: 52%; Activity [9]: 9%; Activity [10]: 8%; Activity [11]: Active; Activity [12]: 5%; Activity [13]: 8%; Activity [14]: 58%; Activity [15]: 10%; Activity [16]: 39%; Activity [17]: 1%; Activity [18]: 44%; Activity [19]: 33%; Activity [20]: 38%; Activity [21]: Active; Activity [22]: Active; Activity [23]: 28%; Activity [24]: 54%
6 | COc1ccc(-c2cc(C(=O)N3CCN(C(=O)c4cccnc4Nc4ccccc4)CC3)nc3cc(-c4ccccc4)nn23)cc1 | 2.43 | 3.33 | 4.75 | 2.16 | Activity [5]: 2%; Activity [6]: 10%; Activity [7]: Active; Activity [8]: 52%; Activity [9]: 13%; Activity [10]: 9%; Activity [11]: Active; Activity [12]: 4%; Activity [13]: 7%; Activity [14]: 64%; Activity [15]: 9%; Activity [16]: 39%; Activity [17]: 1%; Activity [18]: 38%; Activity [19]: 32%; Activity [20]: 37%; Activity [21]: Active; Activity [22]: Active; Activity [23]: 25%; Activity [24]: 57%
7 | COc1cc(Nc2ncccc2C(=O)N2CCN(C(=O)c3cc(-c4ccc(F)cc4)n4nc(-c5ccccc5)cc4n3)CC2)cc(OC)c1OC | 4.31 | 4.07 | 5 | 7.59 | 
8 | COc1ccc(-c2cc(C(=O)N3CCN(C(=O)c4cccnc4Nc4ccc(F)cc4)CC3)nc3cc(-c4ccccc4)nn23)cc1OC | 3.16 | 5.64 | 5.87 | 7.02 | 
9 | COc1ccc(-c2cc(C(=O)N3CCN(C(=O)c4cccnc4Nc4cc(OC)c(OC)c(OC)c4)CC3)nc3cc(-c4ccccc4)nn23)cc1 | 4.24 | 6.08 | 6.62 | 3.83 | 
10 | COc1ccc(-c2cc(C(=O)N3CCN(C(=O)c4cccnc4Nc4ccc(OC)c(OC)c4)CC3)nc3cc(-c4ccccc4)nn23)cc1 | 5.87 | 3.73 | 5.12 | 2.53 | 
11 | COc1ccc(Nc2ncccc2C(=O)N2CCN(C(=O)c3cc(-c4ccc(OC)c(OC)c4)n4nc(-c5ccccc5)cc4n3)CC2)cc1OC | 5.7 | 5.93 | 5.25 | 2.61 | 
12 | COc1ccc(Nc2ncccc2C(=O)N2CCN(C(=O)c3cc(-c4cc(OC)c(OC)c(OC)c4)n4nc(-c5ccccc5)cc4n3)CC2)cc1OC | 6.08 | 3.73 | 5.75 | 4.24 | 
13 | COc1cc(-c2cc(C(=O)N3CCN(C(=O)c4cccnc4Nc4ccc(F)cc4)CC3)nc3cc(-c4ccccc4)nn23)cc(OC)c1OC | 2.57 | 5.25 | 5.75 | 6.28 | 
14 | COc1ccc(Nc2ncccc2C(=O)N2CCN(C(=O)c3cc(-c4ccc(Cl)c(Cl)c4)n4nc(-c5ccccc5)cc4n3)CC2)cc1OC | 5.11 | 3.73 | 7.15 | 5.95 | 
15 | COc1ccc(Nc2ncccc2C(=O)N2CCN(C(=O)c3cc(-c4ccc(OC)cc4)n4nc(-c5ccccc5)cc4n3)CC2)cc1 | 3.72 | 4.36 | 6.37 | 2.93 | 
16 | COc1cc(-c2cc(C(=O)N3CCN(C(=O)c4cccnc4Nc4ccccc4)CC3)nc3cc(-c4ccccc4)nn23)cc(OC)c1OC | 2.99 | 5.1 | 7.25 | 6.93 | 
17 | COc1ccc(Nc2ncccc2C(=O)N2CCN(C(=O)c3cc(-c4ccc(Cl)c(Cl)c4)n4nc(-c5ccccc5)cc4n3)CC2)cc1 | 2.64 | 3.92 | 5 | 6.12 | 
18 | COc1cc(Nc2ncccc2C(=O)N2CCN(C(=O)c3cc(-c4ccc(Cl)c(Cl)c4)n4nc(-c5ccccc5)cc4n3)CC2)cc(OC)c1OC | 4.52 | 3.65 | 5.62 | 5.38 | 
19 | O=C(c1cc(-c2ccc(F)cc2)n2nc(-c3ccccc3)cc2n1)N1CCN(C(=O)c2cccnc2Nc2ccc(F)cc2)CC1 | 3.86 | 7.21 | 5.62 | 3.34 | 
20 | COc1ccc(Nc2ncccc2C(=O)N2CCN(C(=O)c3cc(-c4ccc(F)cc4)n4nc(-c5ccccc5)cc4n3)CC2)cc1OC | 6.33 | 6.62 | 5.25 | 2.69 | 
21 | COc1cccc2c1C(=O)c1c(O)c3c(c(O)c1C2=O)C[C@@](O)(C(=O)CO)C[C@@H]3O[C@H]1C[C@H](N)[C@H](O)[C@H](C)O1 [DOXORUBICIN] | 1.25 | 3.93 | 4.5 | 0.473 | Activity [5]: 4%; Activity [6]: 10%; Activity [8]: 44%; Activity [9]: 8%; Activity [10]: 8%; Activity [12]: 6%; Activity [13]: 11%; Activity [14]: 34%; Activity [15]: 9%; Activity [16]: 46%; Activity [17]: 1%; Activity [18]: 36%; Activity [19]: 50%; Activity [20]: 48%; Activity [23]: 49%; Activity [24]: 37%
22 | COc1ccc(Nc2ncccc2C(=O)N2CCN(C(=O)c3cc(-c4ccc(OC)c(OC)c4)n4nc(-c5ccccc5)cc4n3)CC2)cc1 | 4.62 | 5.1 | 5.87 | 2.85 | 
23 | O=C(c1cc(-c2ccc(Cl)c(Cl)c2)n2nc(-c3ccccc3)cc2n1)N1CCN(C(=O)c2cccnc2Nc2ccccc2)CC1 | 2.57 | 5.93 | 7.87 | 5.3 | 
24 | COc1ccc(-c2cc(C(=O)N3CCN(C(=O)c4cccnc4Nc4cc(OC)c(OC)c(OC)c4)CC3)nc3cc(-c4ccccc4)nn23)cc1OC | 4.24 | 7.65 | 4.88 | 7.34 | 
25 | COc1ccc(Nc2ncccc2C(=O)N2CCN(C(=O)c3cc(-c4cc(OC)c(OC)c(OC)c4)n4nc(-c5ccccc5)cc4n3)CC2)cc1 | 2.85 | 3.87 | 5.87 | 3.02 | 
